Source: ChEMBL document CHEMBL2331282, “9-[2-(R)-(Phosphonomethoxy)propyl]-2,6-diaminopurine (R)-PMPDAP and its prodrugs: optimized preparation, including identification of by-products formed, and antiviral evaluation in vitro” (Bioorg Med Chem, 2013)
Active and inactive are the calls of the source. The rule behind the calls is not given here.

Columns and labels:
Feline coronavirus = assay: Antiviral activity against Feline coronavirus infected in cat CRFK cells assessed as reduction of virus-induced cytopathogenicity; assay type: functional, organism-based; conditions: Alphacoronavirus 1, CRFK
[1] = Cytotoxicity against human HEL cells assessed as alteration of cell morphology up to 100 uM by microscopic analysis; assay type: cell-based
[2] = tested on: Mammalian orthoreovirus 1; assay: Antiviral activity against Reovirus 1 infected in dog MDCK cells assessed as reduction of virus-induced cytopathogenicity; assay type: functional, organism-based; conditions: Mammalian orthoreovirus 1, MDCK
[3] = Cytotoxicity against human HeLa cells assessed as alteration of cell morphology up to 100 uM by microscopic analysis; assay type: cell-based
[4] = tested on: Vesicular stomatitis virus; assay: Antiviral activity against Vesicular stomatitis virus infected in human HEL cells assessed as reduction of virus-induced cytopathogenicity; assay type: functional, organism-based
Punta Toro virus [5] = assay: Antiviral activity against Punta Toro virus infected in dog MDCK cells assessed as reduction of virus-induced cytopathogenicity; assay type: functional, organism-based
Human alphaherpesvirus 1 [6] = assay: Antiviral activity against Herpes simplex virus 1 infected in human HEL cells assessed as reduction of virus-induced cytopathogenicity; assay type: functional, organism-based; conditions: Human alphaherpesvirus 1, HEL
[7] = tested on: Human immunodeficiency virus 1; assay: Antiviral activity against Human immunodeficiency virus 1 infected in human CEM cells assessed as reduction of virus-induced cytopathogenicity; assay type: functional, organism-based; conditions: Human immunodeficiency virus 1, CCRF-CEM
Coxsackievirus B4 [8] = assay: Antiviral activity against Coxsackievirus B4 infected in dog MDCK cells assessed as reduction of virus-induced cytopathogenicity; assay type: functional, organism-based; conditions: Enterovirus B
[9] = Cytotoxicity against cat CRFK cells assessed as alteration of cell morphology up to 100 uM by microscopic analysis; assay type: cell-based, Felis catus
[10] = tested on: Respiratory syncytial virus; assay: Antiviral activity against Respiratory syncytial virus infected in human HeLa cells assessed as reduction of virus-induced cytopathogenicity; assay type: functional, organism-based
Sindbis virus = assay: Antiviral activity against Sindbis virus infected in dog MDCK cells assessed as reduction of virus-induced cytopathogenicity; assay type: functional, organism-based
[11] = tested on: Human immunodeficiency virus 2; assay: Antiviral activity against Human immunodeficiency virus 2 infected in human CEM cells assessed as reduction of virus-induced cytopathogenicity; assay type: functional, organism-based; conditions: Human immunodeficiency virus 2, CCRF-CEM
[12] = tested on: Vesicular stomatitis virus; assay: Antiviral activity against Vesicular stomatitis virus infected in human HeLa cells assessed as reduction of virus-induced cytopathogenicity; assay type: functional, organism-based
Human respirovirus 3 = assay: Antiviral activity against Parainfluenza virus 3 infected in dog MDCK cells assessed as reduction of virus-induced cytopathogenicity; assay type: functional, organism-based; conditions: Human respirovirus 3, MDCK
[13] = Cytotoxicity against dog MDCK cells assessed as alteration of cell morphology up to 100 uM by microscopic analysis; assay type: cell-based, Canis lupus familiaris
Coxsackievirus B4 [14] = assay: Antiviral activity against Coxsackievirus B4 infected in human HeLa cells assessed as reduction of virus-induced cytopathogenicity; assay type: functional, organism-based; conditions: Enterovirus B
Felid alphaherpesvirus 1 [15] = assay: Antiviral activity against Feline herpes virus infected in cat CRFK cells assessed as reduction of virus-induced cytopathogenicity; assay type: functional, organism-based; conditions: Felid alphaherpesvirus 1, CRFK
[16] = Cytotoxicity against human CEM cells assessed as alteration of cell morphology by microscopic analysis; assay type: cell-based; conditions: CEM cells (CCRF-CEM)
Human betaherpesvirus 5 [17] = assay: Antiviral activity against Human cytomegalovirus infected in human HEL cells assessed as reduction of virus-induced cytopathogenicity; assay type: functional, organism-based; conditions: Human betaherpesvirus 5, HEL
Human alphaherpesvirus 2 [18] = assay: Antiviral activity against Herpes simplex virus 2 infected in human HEL cells assessed as reduction of virus-induced cytopathogenicity; assay type: functional, organism-based; conditions: Human alphaherpesvirus 2, HEL
[19] = Cytotoxicity against cat CRFK cells assessed as decrease in cell viability after 3 days by CellTiter 96 Aqueous One solution assay; assay type: cell-based, Felis catus; conditions: 72 h
[20] = tested on: Feline immunodeficiency virus; assay: Antiviral activity against Feline immunodeficiency virus infected in cat CRFK cells assessed as decrease in FIV p24 antigen level treated post-viral infection measured after 6 days by ELISA; assay type: functional, organism-based; conditions: 144 h
How it was run: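 CrFK cells (5000/well) pre-seeded 24 h at 37 °C, 5% CO2; washed with PBS containing 50 µg/ml DEAE-dextran, inoculated with 100 CCID50 FIV plus serial compound dilutions; after 2 h washed and overlaid with 5% FCS DMEM plus compound.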

[21] = tested on: Human immunodeficiency virus 1; assay: Antiviral activity against Human immunodeficiency virus 1 3B infected in human MT4 cells assessed as reduction of virus-induced cytopathicity treated post-viral infection measured after 5 days by Cell-Titer Glo assay; assay type: functional, organism-based; conditions: MT4, 120 h
MT4 = assay: Cytotoxicity against human MT4 cells assessed as decrease in cell viability after 5 days by CellTiter Glo assay; assay type: cell-based; conditions: mt4, 120 h
How it was run: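 MT-4 cells, 2000/well, in RPMI 1640 with 10% FBS plus penicillin/streptomycin; 3-fold serial dilutions, 10 concentrations, final DMSO ≤0.5%; 10 µM puromycin and 0.5% DMSO controls.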

Human betaherpesvirus 5 [22] = assay: Antiviral activity against Human cytomegalovirus at non-toxic concentration; assay type: functional, organism-based
Coxsackievirus B4 [23] = assay: Antiviral activity against Coxsackievirus B4 infected in african green monkey Vero cells; assay type: functional, organism-based; conditions: Enterovirus B
Human alphaherpesvirus 3 [24] = assay: Antiviral activity against TK+ Varicella zoster virus OKA; assay type: functional; conditions: Human alphaherpesvirus 3, strain Oka vaccine
Vaccinia virus = assay: Antiviral activity against Vaccinia virus at non-toxic concentration; assay type: functional, organism-based; conditions: Orthopoxvirus vaccinia
Human alphaherpesvirus 2 [25] = assay: Antiviral activity against Herpes simplex virus 2 at non-toxic concentration; assay type: functional, organism-based
Human alphaherpesvirus 3 [26] = assay: Antiviral activity against TK- Varicella zoster virus O7-1; assay type: functional, organism-based; conditions: Human alphaherpesvirus 3, O7-1
Felid alphaherpesvirus 1 [27] = assay: Antiviral activity against Feline herpes virus at non-toxic concentration; assay type: functional, organism-based
Punta Toro virus [28] = assay: Antiviral activity against Punta Toro virus infected in african green monkey Vero cells; assay type: functional, organism-based
Human alphaherpesvirus 1 [29] = assay: Antiviral activity against Herpes simplex virus 1 at non-toxic concentration; assay type: functional, organism-based

SMILES	EC50 (Feline coronavirus)	MCC [1]	EC50 [2]	MCC [3]	EC50 [4]	EC50 (Punta Toro virus [5])	EC50 (Human alphaherpesvirus 1 [6])	EC50 [7]	EC50 (Coxsackievirus B4 [8])	MCC [9]	EC50 [10]	EC50 (Sindbis virus)	EC50 [11]	EC50 [12]	EC50 (Human respirovirus 3)	MCC [13]	EC50 (Coxsackievirus B4 [14])	EC50 (Felid alphaherpesvirus 1 [15])	MCC [16]	EC50 (Human betaherpesvirus 5 [17])	other results
C[C@H](Cn1cnc2c(NCP(=O)(O)O)nc(N)nc21)OCP(=O)(O)O	> 100 mg/L	> 100 µg/mL	> 100 mg/L	> 100 µg/mL	> 100 mg/L	> 100 mg/L	> 100 mg/L	> 100 mg/L	> 100 mg/L	> 100 µg/mL	> 100 mg/L	> 100 mg/L	> 100 mg/L	> 100 mg/L	> 100 mg/L	> 100 µg/mL	> 100 mg/L	> 100 mg/L	> 100 µg/mL	> 100 mg/L	EC50 (Human alphaherpesvirus 2 [18]): > 100 mg/L
C[C@H](Cn1cnc2c(N)nc(N)nc21)OCP(=O)(O)O	–	–	–	–	–	–	–	–	–	–	–	–	–	–	–	–	–	–	–	–	CC50 [19]: > 500 µM; EC50 [20]: 0.12 µM; EC50 [21]: 0.94 µM; CC50 (MT4): > 100 µM
CCOC(=O)[C@H](C)NP(=O)(CO[C@H](C)Cn1cnc2c(N)nc(N)nc21)N[C@@H](C)C(=O)OCC	–	–	–	–	–	–	–	–	–	–	–	–	–	–	–	–	–	–	–	–	CC50 [19]: 215 µM; EC50 [20]: 1.1 µM; EC50 [21]: 0.29 µM; CC50 (MT4): > 100 µM
C[C@@H](O)CNc1nc(N)nc2c1ncn2C[C@@H](C)O	> 100 mg/L	> 100 µg/mL	> 100 mg/L	> 100 µg/mL	> 100 mg/L	> 100 mg/L	> 100 mg/L	> 100 mg/L	> 100 mg/L	> 100 µg/mL	> 100 mg/L	> 100 mg/L	> 100 mg/L	> 100 mg/L	> 100 mg/L	> 100 µg/mL	> 100 mg/L	> 100 mg/L	> 100 µg/mL	> 100 mg/L	EC50 (Human alphaherpesvirus 2 [18]): > 100 mg/L
CCCCCCCCCCCCCCCCOCCCOP(=O)([O-])CO[C@H](C)Cn1cnc2c(N)nc(N)nc21.[Na+]	–	–	–	–	–	–	–	–	–	–	–	–	–	–	–	–	–	–	–	–	CC50 [19]: 96 µM; Activity (Human betaherpesvirus 5 [22]): inactive; EC50 (Coxsackievirus B4 [23]): 9 mg/L; EC50 [20]: 0.00058 µM; EC50 (Human alphaherpesvirus 3 [24]): < 0.032 mg/L; Activity (Vaccinia virus): inactive; Activity (Human alphaherpesvirus 2 [25]): inactive; EC50 (Human alphaherpesvirus 3 [26]): 0.058 mg/L; Activity (Felid alphaherpesvirus 1 [27]): inactive; EC50 [21]: 0.00224 µM; EC50 (Punta Toro virus [28]): 12 mg/L; CC50 (MT4): 19.8 µM; Activity (Human alphaherpesvirus 1 [29]): inactive
C[C@@H](O)CNc1nc(N)c2ncn(C[C@@H](C)O)c2n1	> 100 mg/L	> 100 µg/mL	> 100 mg/L	> 100 µg/mL	> 100 mg/L	> 100 mg/L	> 100 mg/L	> 100 mg/L	> 100 mg/L	> 100 µg/mL	> 100 mg/L	> 100 mg/L	> 100 mg/L	> 100 mg/L	> 100 mg/L	> 100 µg/mL	> 100 mg/L	> 100 mg/L	> 100 µg/mL	> 100 mg/L	EC50 (Human alphaherpesvirus 2 [18]): > 100 mg/L
